Source: article PMC4229392 (Investigational new drugs, 2014)
Where “and” joins values, the source holds several entries; their conditions need not be identical. Equal entries are not always repeated. Entries after “also recorded” stand apart in the source; their conditions may differ.

Experiments:
[1] = Plasma pharmacokinetics of alisertib ECT; format: in vivo, human; settings: for Tmax: human, plasma
Outline: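 Adults with advanced non-haematologic cancers took oral enteric-coated tablets at 10–60 mg BID for 7 days, then 14 days off (21-day cycles). In cycle 1, plasma was sampled within 1 h before the morning dose and at 0.5–12 h post-dose on days 1 and 7. Further samples were taken 12–132 h after the day 7 evening dose. A validated LC-MS/MS assay and non-compartmental analysis were used. Geometric means were reported only for cohorts of at least 2 patients.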

[2] = cited from earlier work
[3] = test system: AAK inhibition in xenograft models; settings: cited from earlier work
[4] = test system: patients with advanced, non-hematologic malignancies
[5] = acidic solution; preclinical evaluations; cited from earlier work
[6] = test system: advanced, non-hematologic malignancies; experiment: Antitumor activity by RECIST version 1.1; format: in vivo, human
[7] = Urine PK, renal clearance of alisertib; format: in vivo, human
Outline: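 Urine was collected only from patients dosed at 40 mg BID or higher. Samples were taken pre-dose on day 1 and pooled over 0–12 h after the day 7 morning dose of the 7-day oral BID course. Renal clearance was derived from the day 7 collection in 12 patients (10 at 50 mg BID, 2 at 60 mg BID). Quantitation was by LC-MS/MS.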

[8] = steady-state (day 7), ECT, 20 mg BID (n = 3)
[9] = steady-state (day 7), ECT, 40 mg BID (n = 3)
[10] = steady-state (day 7), ECT, 50 mg BID (n = 11)
[11] = steady-state (day 7), ECT, 60 mg BID (n = 2)
[12] = human, in vivo, 7 days of each 21-day cycle

## COc1cc(Nc2ncc3c(n2)-c2ccc(Cl)cc2C(c2c(F)cccc2OC)=NC3)ccc1C(=O)O [alisertib]
[1]; BID dosing, all doses
  Overall mean peak/trough ratio: 2.2
[1]; RP2D of 50 mg BID, ECT
  Geometric mean steady-state trough concentration: > 1 µM
[1]; following BID dosing, all doses
  Accumulation ratio: 2.4
[1]; oral, 40 mg, Median Tmax (range), steady-state (day 7), ECT, 40 mg BID (n = 3)
  Tmax: 3 h
[1]; oral, 50 mg, Median Tmax (range), steady-state (day 7), ECT, 50 mg BID (n = 11)
  Tmax: 2.4 h
[1]; oral, 60 mg, Median Tmax (range), steady-state (day 7), ECT, 60 mg BID (n = 2)
  Tmax: 2.8 h
[1]; po, Overall median Tmax, oral ECT, all doses, range 0–11
  Tmax: ~3 h
[1]; steady-state (day 7), 10–60 mg BID
  Dose dependence of systemic exposure: increased with increasing doses
[1]; [8]
  Mean accumulation ratio (SD): 3.0 (1.0)
  Mean peak/trough ratio (SD): 2.1 (0.7)
[1]; [9]
  Mean accumulation ratio (SD): 2.3 (0.4)
  Mean peak/trough ratio (SD): 2.3 (1.4)
[1]; [10]
  Mean accumulation ratio (SD): 2.2 (0.9)
  Mean peak/trough ratio (SD): 2.3 (0.8)
[1]; [11]
  Mean accumulation ratio: 2.4
  Mean peak/trough ratio: 1.8
[2]; 40 mg BID for 7 days, n = 14, 90% CI: 74.4–108.8%
  Estimated relative bioavailability (geometric mean ratio of steady state alisertib AUC0-τ) of ECT in reference to PIC: 90%
[2]; relative bioavailability analysis of phase 1 data
  Systemic exposures of ECT formulation compared with PIC formulation: generally similar
[3]; murine xenograft studies
  Concentration associated with saturating levels of pharmacodynamic (PD) activity: 1 µM
[3]; preclinical xenograft models
  Concentration associated with AAK inhibition and antitumor activity: 1 µM
[4]; 50 mg BID
  Patients with drug-related SAEs in the MTD cohort: 4 patients
[4]; 50 mg starting dose, not considered related to alisertib
  Patients who died during the first treatment cycle: 2 patients
[4]; ECT, × 7 days in a 21-day cycle
  Maximum tolerated dose (MTD): 50 mg BID
[4]; human, in vivo
  Patients in whom dose reductions were necessary: 21%
  Patients who discontinued treatment due to AEs: 29%
  Patients with any grade of drug-related central nervous system (CNS) AEs: 33%
  Patients with cycle 1 dose-limiting toxicity (grade 4 febrile neutropenia): 1 of 13
  Patients with dose reduction for neutropenia: 13%
  Patients with dose reduction for thrombocytopenia: 8%
  Patients with drug-related CNS AE dizziness: 2 n
  Patients with drug-related CNS AE hypersomnia: 5 n
  Patients with drug-related CNS AE memory impairment: 3 n
  Patients with drug-related grade 3 or higher gastrointestinal AEs: 25%
  Patients with drug-related grade 3 or higher hematologic AEs: 50%
  Patients with drug-related neutropenia: 50%
  Patients with treatment-related fatigue: 33%
[4]; human, in vivo, 7 days
  Alopecia, all-grade treatment-related AE: 10 (42) n (%)
  Anemia, all-grade treatment-related AE: 3 (13) n (%)
  Decreased appetite, all-grade treatment-related AE: 5 (21) n (%)
  Diarrhea, all-grade treatment-related AE: 10 (42) n (%)
  Diarrhea, grade ≥3 treatment-related AE: 2 (8) n (%)
  Fatigue, all-grade treatment-related AE: 8 (33) n (%)
  Fatigue, grade ≥3 treatment-related AE: 2 (8) n (%)
  Febrile neutropenia, all-grade treatment-related AE: 3 (13) n (%)
  Febrile neutropenia, grade ≥3 treatment-related AE: 3 (13) n (%)
  Hypersomnia, all-grade treatment-related AE: 5 (21) n (%)
  Leukopenia, grade ≥3 treatment-related AE: 9 (38) n (%)
  Memory impairment, all-grade treatment-related AE: 3 (13) n (%)
  Nausea, grade ≥3 treatment-related AE: 2 (8) n (%)
  Neutropenia, all-grade treatment-related AE: 12 (50) n (%)
  Neutropenia, grade ≥3 treatment-related AE: 11 (46) n (%)
  Oral candidiasis, all-grade treatment-related AE: 4 (17) n (%)
  Recommended phase 2 dose (RP2D): 50 mg BID
  Severity of CNS AEs (hypersomnia, memory loss, dizziness): 1–2 grade
  Stomatitis, all-grade treatment-related AE: 10 (42) n (%)
  Stomatitis, grade ≥3 treatment-related AE: 2 (8) n (%)
  Thrombocytopenia, all-grade treatment-related AE: 4 (17) n (%)
  Vomiting, all-grade treatment-related AE: 5 (21) n (%)
  Vomiting, grade ≥3 treatment-related AE: 2 (8) n (%)
[4]; [12]
  Leukopenia, all-grade treatment-related AE: 10 (42) n (%)
  Nausea, all-grade treatment-related AE: 10 (42) n (%)
[4]; in vivo
  Tolerability of dose level: poorly tolerated
[5]
  Solubility (in words): reduced solubility in acidic solution
[6]; 16 response-evaluable patients
  Patients with stable disease: Nine patients achieved stable disease; also recorded: Nine patients had stable disease
  Responses by RECIST: No responses by RECIST were observed; also recorded: no complete or partial responses by RECIST were observed
[6]; N = 24
  Patients completing treatment for symptomatic deterioration: 21%
[6]; censored observations (*)
  Duration of stable disease, individual patients: 3.98 months and 1.28 months and 5.45 months and 6.93 months
[6]; not censored
  Duration of stable disease, individual patients: 5.59 months and 2.56 months and 3.48 months and 3.15 months and 8.31 months
[7]; in vivo
  Renal clearance (in words): negligible
[7]; urine 0 to 12 h postdose day 7, 12 patients (50 and 60 mg BID)
  Renal clearance as share of apparent oral clearance: less than 0.1%
